The target of assay [1] is T1, Estrogen receptor (Homo sapiens) (UniProt P03372).
T1 sequence (whole entry): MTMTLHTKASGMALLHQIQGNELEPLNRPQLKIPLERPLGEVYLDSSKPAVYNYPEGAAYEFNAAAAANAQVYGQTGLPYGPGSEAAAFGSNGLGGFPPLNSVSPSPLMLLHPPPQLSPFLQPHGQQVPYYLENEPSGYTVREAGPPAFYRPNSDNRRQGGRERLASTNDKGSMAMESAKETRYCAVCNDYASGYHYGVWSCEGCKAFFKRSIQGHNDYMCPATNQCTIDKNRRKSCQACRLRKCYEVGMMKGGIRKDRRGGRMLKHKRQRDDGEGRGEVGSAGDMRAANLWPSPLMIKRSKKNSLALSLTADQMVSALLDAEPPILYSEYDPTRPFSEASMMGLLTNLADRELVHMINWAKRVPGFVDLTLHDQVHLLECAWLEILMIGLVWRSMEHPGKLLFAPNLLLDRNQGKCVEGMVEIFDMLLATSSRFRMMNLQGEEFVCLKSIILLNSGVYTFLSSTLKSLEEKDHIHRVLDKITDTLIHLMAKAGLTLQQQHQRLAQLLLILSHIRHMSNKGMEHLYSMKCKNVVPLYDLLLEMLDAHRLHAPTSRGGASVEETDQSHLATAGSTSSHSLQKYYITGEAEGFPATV
Kind of assay: Displacement of ES2 ligand from human recombinant ERalpha relative to tamoxifen. The essentials: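 Fluorescence polarization competition assay. Recombinant hERa (7 nM) was preincubated with fluorescent estrogenic probe ES2 (1 nM) in screening buffer, then combined with serial DMSO dilutions of test molecule. After 1 h at room temperature, polarization was read (ex 495 nm, em 535 nm).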

In assay [2] the test system is MCF7. As to the kind of experiment: Enhancement of growth of estrogen receptor positive MCF7 cells at 5 uM after 48 hrs by MTT assay relative to DMSO. It counts as functional, cell-based. Particulars: Homo sapiens. The essentials:
(§1)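 Cells were seeded, left to attach for 24 h, then switched to phenol red-free DMEM with 5% charcoal-stripped FBS. After a further 24 h, compound was added at 5 µM in DMSO (final DMSO ≤0.1%) and incubated 48 h. Viability was read as absorbance at 570 nm by MTT-type kit and expressed relative to DMSO, mean of three determinations.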
(In general: Tetrazolium assays rely on reduction of a dye to a coloured formazan, in cell work by metabolically active cells.)

In assay [3] the target is T1, Estrogen receptor (Homo sapiens). Kind of assay: Agonist activity at human ERalpha in T47D cells assessed as enhancement of AP1-driven transactivation at 5 uM by luciferase reporter assay relative to DMSO. Type of assay: functional, cell-based. A digest of the protocol:
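T47D cells grown in RPMI 1640 + 10% FBS, plated in triplicate at 3 × 10⁵ cells/well in phenol red-free RPMI + 10% charcoal-stripped FBS. After 24 h, transfected with pCMV-hERa, AP1-Luc reporter and pCMV-β (β-gal normalisation). Compound at 5 µM or DMSO for 24 h. Luciferase read and normalised to β-gal. Result expressed as RLA of compound/RLA of DMSO.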
Background: In a reporter assay the amount or activity of a reporter protein is the signal.

The target in assay [4] is T2, Progesterone receptor (Homo sapiens) (UniProt P06401).
T2 sequence (whole entry): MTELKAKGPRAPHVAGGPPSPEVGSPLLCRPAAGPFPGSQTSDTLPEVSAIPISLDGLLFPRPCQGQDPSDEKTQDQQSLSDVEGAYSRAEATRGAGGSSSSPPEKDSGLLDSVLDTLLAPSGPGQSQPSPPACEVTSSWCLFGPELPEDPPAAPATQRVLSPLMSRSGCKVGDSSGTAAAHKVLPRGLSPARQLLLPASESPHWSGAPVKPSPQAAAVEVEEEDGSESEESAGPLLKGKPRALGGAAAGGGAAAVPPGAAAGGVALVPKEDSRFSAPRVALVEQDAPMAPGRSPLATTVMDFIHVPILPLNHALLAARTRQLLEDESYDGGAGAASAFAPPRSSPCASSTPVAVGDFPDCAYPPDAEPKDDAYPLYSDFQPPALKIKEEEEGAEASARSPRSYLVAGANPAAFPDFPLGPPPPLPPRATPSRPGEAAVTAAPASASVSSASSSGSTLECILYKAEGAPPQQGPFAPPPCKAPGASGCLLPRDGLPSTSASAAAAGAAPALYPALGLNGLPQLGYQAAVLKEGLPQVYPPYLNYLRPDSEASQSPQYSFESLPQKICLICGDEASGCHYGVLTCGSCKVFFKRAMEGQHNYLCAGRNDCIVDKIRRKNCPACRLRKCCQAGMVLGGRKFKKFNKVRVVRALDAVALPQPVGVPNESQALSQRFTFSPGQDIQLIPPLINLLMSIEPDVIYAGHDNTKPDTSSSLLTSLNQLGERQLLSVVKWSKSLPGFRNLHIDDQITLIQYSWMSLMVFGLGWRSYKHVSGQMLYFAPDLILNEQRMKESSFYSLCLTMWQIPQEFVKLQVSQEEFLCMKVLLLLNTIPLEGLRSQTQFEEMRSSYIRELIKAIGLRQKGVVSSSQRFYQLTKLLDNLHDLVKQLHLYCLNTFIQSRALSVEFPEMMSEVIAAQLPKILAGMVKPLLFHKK
As to the kind of experiment: Antagonist activity at human PR in T47D cells assessed as MMTV-driven transactivation at 5 uM by luciferase reporter assay relative to progesterone. Type of assay: functional, cell-based. Set-up: scale not given: the % may be the effect or the level left. A digest of the protocol: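 T47D cells in phenol red-free RPMI + 10% charcoal-stripped FBS, 3 × 10⁵ cells/well in triplicate. After 24 h, transfected with pCMV-hPR, pMMTV-Luc reporter and pCMV-β normaliser. Treated for 24 h in the presence of 1 nM progesterone. MMTV-driven luciferase measured on lysate and normalised to β-galactosidase luminescence.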

Assay [5] deals with T1, Estrogen receptor (Homo sapiens). As to the kind of experiment: Agonist activity at human recombinant ERalpha expressed in MCF7 cells assessed as ERE-driven transactivation at 2.5 uM by luciferase reporter assay relative to DMSO. Type of assay: functional, cell-based. A digest of the protocol: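 MCF-7 cells in phenol red-free DMEM with 10% charcoal-stripped FBS, plated in triplicate, transfected 24 h later with pCMV-hERa, 3x-ERE-TATA-Luc and pCMV-b. Test compound (2.5 µM) or DMSO added after transfection; lysed after 24 h. Luciferase normalized to b-galactosidase; reported as ratio of compound RLA to DMSO RLA, mean of three determinations.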

Assay [6] relates to MCF7. As to the kind of experiment: Cell viability of estrogen receptor positive MCF7 cells at 5 uM after 48 hrs by MTT assay relative to DMSO. Type of assay: functional, Homo sapiens. The essentials: as §1
The next assay deals with MDA-MB-231. As to the kind of experiment: Cell viability of estrogen receptor negative MDA-MB-231 cells at 5 uM after 48 hrs by MTT assay relative to DMSO. It counts as functional. A digest of the protocol:
as §1

The source made the active and inactive calls. The calls are words filed in the database; no cut-off is given here.

For `CCCCNC(=O)CCCCCCCCCCOC[C@@H]1Cc2ccccc2CN1C(=O)c1cccc(Cl)c1`, in assay [1], the relative binding affinity (RBA) came to 0.156. In the assay with MCF7 [2], the result was inactive. The result in assay [3] was Active. Further, the Activity in assay [4] is 54%.
`CCCCNC(=O)CCCCCCCCCCOC[C@@H]1Cc2ccccc2CN1C(=O)c1cccc(C)c1`: the relative binding affinity (RBA) in assay [1] turned out to be 0.156. Besides, in assay [5], the result was Active. In addition, in the assay with MCF7 [2], the outcome was inactive.
As for `CCCCNC(=O)CCCCCCCCCCOC[C@@H]1Cc2ccccc2CN1C(=O)c1cccc(F)c1`, the relative binding affinity (RBA) in assay [1] was 0.287. For the same molecule, the result in the assay on MCF7 [2] was inactive.
For `C[C@]12CC[C@@H]3c4ccc(O)cc4C[C@@H](CCCCCCCCC[S+]([O-])CCCC(F)(F)C(F)(F)F)[C@H]3[C@@H]1CC[C@@H]2O` (stereo not given in full), in assay [4], the Activity is 48%.
For `CCCCNC(=O)CCCCCCCCCCOC[C@@H]1Cc2ccccc2CN1C(=O)c1ccc(OC)cc1`, the relative binding affinity (RBA) in assay [1] amounted to 0.14. The result in the assay with MCF7 [2] was inactive.
Taken in the same sequence, the figures for `CCCCNC(=O)CCCCCCCCCCOC[C@@H]1Cc2ccccc2CN1C(=O)c1ccc(F)cc1` were 0.264 and “inactive”.
On to `CCCCNC(=O)CCCCCCCCCCOC[C@@H]1Cc2ccccc2CN1C(=O)Cc1cccc(F)c1`, for which the relative binding affinity (RBA) in assay [1] is 0.267. Also, in assay [5], the outcome was Active. Further, the result in the assay on MCF7 [2] was inactive.
Turning to `CCCCNC(=O)CCCCCCCCCCOC[C@@H]1Cc2ccccc2CN1C(=O)c1cccc(OC)c1`, in assay [1], the relative binding affinity (RBA) amounted to 0.192. The result in the assay on MCF7 [2] was inactive.
As to `CCCCNC(=O)CCCCCCCCCCOC[C@@H]1Cc2ccccc2CN1C(=O)c1cccc(O)c1`, the relative binding affinity (RBA) in assay [1] stood at 5. For the same molecule, the outcome in the assay on MCF7 [2] and with MDA-MB-231 (Homo sapiens) was inactive. In the assay on MCF7 [6], this molecule showed an Activity of 0.48.
For the molecule `CCCCNC(=O)CCCCCCCCCCOC[C@@H]1Cc2ccccc2CN1C(=O)c1ccccc1F`, the relative binding affinity (RBA) in assay [1] was 0.225. For the same molecule, the outcome with MCF7 [2] was inactive.
For `CCCCCCCCNC(=O)CCCCCCCCCCOC[C@@H]1Cc2ccccc2CN1C(=O)c1cccc(F)c1`, in that order: 0.177 and “inactive”.
Turning to `CC/C(=C(\c1ccccc1)c1ccc(OCCN(C)C)cc1)c1ccccc1` [TAMOXIFEN], the result in the assay on MCF7 [2] was inactive. Also, the Activity stood at 0.43 in the assay on MCF7 [6] and 0.65 in the assay on MDA-MB-231.
Consider `CCCCNC(=O)CCCCCCCCCCOC[C@@H]1Cc2ccccc2CN1C(=O)c1ccc(O)cc1`, for which the relative binding affinity (RBA) in assay [1] was 1.79. For the same molecule, the outcome with MCF7 [2] was inactive.
As for `CCCCNC(=O)CCCCCCCCCCOC[C@@H]1Cc2ccccc2CN1C(=O)c1ccc(C)cc1`, in assay [1], the relative binding affinity (RBA) was 0.132. Also, the result in assay [5] was Active. In the assay with MCF7 [2], the result was inactive.

Source of the values: ChEMBL document CHEMBL1139184, “Identification of a series of tetrahydroisoquinoline derivatives as potential therapeutic agents for breast cancer” (2007).
